A selection: hits, their analogues and other compounds. The true share with any hit is near 2%.
HGIII-sPLA2 inh: Blocks human group III sPLA2 activity. QFRET BODIPY PC-A2 liposome hydrolysis, fluorescence. inhibition, % at 12.2 µM. Q9NZ20. actives 0.56% (n = 370,000);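 active means inhibition above mean plus 3 SD of compounds lying within the high and low control bounds, cut at about 19% in these data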;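 further: 0% = median of test compound wells and 100% = no enzyme DMSO wells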
NSD2 HMT inh: NSD2 (human) methyltransferase inhibition; NSD2 peptide methylation, AlphaScreen, 120 min; inhibition, % at 12.5 µM; actives 0.54% (n = 310,000); AID 743445; in the data active means inhibition above about 50%
ARNT-TACC3 inh: disruptors of human ARNT/TACC3 interaction; Q9Y6A5; AID 623870; actives 0.66% (n = 390,000); AlphaScreen His-ARNT PAS-B/GST-TACC3 binding, luminescence; TACC3 fragment carries E629A point mutation; inhibition, % at 9.99 µM;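 active means mean inhibition of replicates at least 50% and at least half of replicates each reaching 50%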;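 further: 0% = complete ARNT plus TACC3 wells and 100% = ARNT alone without TACC3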
XiGFP reactiv: reactivates the inactive X chromosome in mouse fibroblasts. XiGFP mouse fibroblasts, % GFP-positive cells imaging, 3 d; cells co-treated with 5-aza-dC sensitizer; scaled so ellipticine positive control = 100%. activation, % at 7.58 µM. actives 0.055% (n = 360,000);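 active means mean normalized replicate activation at least 10% and every replicate at or above 10%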;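 further: 0% = median of on-plate neutral control wells and 100% = ellipticine 6 µM median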
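material = 68-5-11 XiGFP fibroblast line | medium = DMEM plus 5-aza-dC sensitizer | schedule = 3 days compound exposure | benchmarks = positive control ellipticine, 6 µM final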
SR-BI DiI-HDL act: SR-BI HDL lipid transfer activation; CHO ldlA[mSR-BI] cells, DiI-HDL uptake fluorescence, 3 h; 100 = double the neutral-control signal; activation, % at 12.5 µM; actives 0.096% (n = 320,000); AID 504775;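 active means mean replicate activation of at least 60% and every replicate at or above 60%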;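 further: 0% = median plate neutral-control signal and 100% = twice that signal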
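Test system: SR-BI-overexpressing, LDLR-lacking CHO cells; Medium: Ham's F12 with 0.5% BSA, HEPES 25 mM, pH 7.4; Schedule: 3 h, 37 °C; Technique: bottom-read fluorescence, 550/595 nm.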
SR-BI DiI inh: inhibitors of mouse SR-BI mediated HDL lipid uptake. ldlA[mSR-BI] CHO cells, DiI-HDL uptake fluorescence, 3 h. actives 0.96% (n = 320,000). inhibition, % at 12.5 µM. Q61009;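 active means mean replicate inhibition of at least 70% and a set share of replicates each scoring 70 or more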;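 further: 0% = median of neutral control wells and 100% = median of positive control wells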
* = called active by the depositor; ? = inconclusive; . = not tested or not shown.

SMILES	HGIII-sPLA2 inh	NSD2 HMT inh	ARNT-TACC3 inh	XiGFP reactiv	SR-BI DiI-HDL act	SR-BI DiI inh
CN(C)c1ccc(C(=O)Nc2nc3c(s2)CCCC3)cc1	5	.	-2	0	-84	84*
O=C(Cn1nc(-c2ccccc2)ccc1=O)Nc1ccc(NC(=O)c2ccccn2)cc1	0	2	0	1	-75	75*
COc1cccc(OC)c1C(=O)NNC(=O)c1cccc(COc2ccc3c(c2)CCC3)c1	-14	-2	0	.	-76	76*
CC1=Nc2ccccc2/C1=C\c1sc(Nc2ccc(C)cc2)nc1O	-80	0	-2	2	-75	75*
CCOc1ccccc1NC(=O)c1csc(C)c1C	0	-3	-16	0	-81	81*
CCC(C)N(CC(=O)NCc1ccc(OC)cc1)C(=O)c1csnn1 (centres undefined)	1	-3	-2	.	-2	2
Cc1ccc(C(=O)NNC(=S)NC(=O)COc2ccccc2)cc1	2	0	7	.	11	-11
COc1cc(NC(=O)c2ccccc2[N+](=O)[O-])ccc1NC(=O)c1cc2ccccc2o1	4	7	-7	0	-77	77*
COc1ccc(/C=N/NC(=O)Cn2nc([N+](=O)[O-])cc2C)c(OC)c1OC	1	-3	-4	0	-23	23
O=C(CSc1nnc(COc2ccc(Cl)cc2)o1)N1c2ccccc2CCc2ccccc21	-22	3	0	.	-75	75*
COC(=O)[C@]12C[C@H](CC(=O)NCCc3ccccc3OC)C(=O)N(Cc3ccc4c(c3)OCO4)C1=C[C@H](COCc1ccccc1)O[C@@H]2C	-4	.	.	0	.	.
CC[C@H]1C/C=C\Cc2ccccc2[C@@H](C(=O)C[C@@H](O)CC(C)=O)OC1=O	-3	.	0	0	25	-25
CCCN1C(=O)/C(=C\C=C2/C=CN(CC)c3ccccc32)SC1=S	2	20	19	.	-146	146*
C/C(=N\Nc1nc2ccccc2s1)c1cccs1	-3	6	17	0	-33	33
CC1=N/C(=C/c2ccco2)C(=O)O1	0	119*	-14	0	25	-25
C/C(=N\NC(=O)c1nnn(-c2nonc2N)c1CN(C)c1ccccc1)c1ccccn1	.	.	48*	.	17	-17
CC(C)(C)NC(=S)NNC(=O)[C@H]1C[C@@H]1c1ccccc1	11	-4	-4	0	3	-3
COc1cc(NC(=O)c2ccccc2)ccc1NC(=O)c1cc2ccccc2o1	6	-2	-2	0	-49	49
COc1cc(OC)nc(NC(C)=O)n1	4	-1	3	.	17	-17
COc1cc(-c2cc(C(=O)Nc3ccc(N4CCOCC4)cc3)c3ccccc3n2)cc(OC)c1OC	-2	3	.	0	-90	90*
CN(C)C(=O)c1cccc(-c2cccc(-c3nc(C(=O)NC4CCCCC4)cc4c3[C@H](CCO)N([S@@](=O)C(C)(C)C)C4)c2)c1	.	.	-1	0	.	.
CCc1nc2c(OCCc3cccc(OC)c3)cccn2c1N(C=O)Cc1ccc(OC)cc1	-10	1	.	0	.	.
COc1cccc(NC2=C(NCCO)C(=O)c3ccccc3C2=O)c1	-5	25	47*	0	14	-14
C/C(CC1CC(C)OC1=O)=N\NC(N)=S (centres undefined)	15	-1	5	0	-72	?
O=C(Cn1nnc(-c2cccs2)n1)N1CCOCC1	7	-5	24	0	68*	-68
Cc1occc1C(=O)Nc1sc2c(c1C(N)=O)CCCCC2	-4	3	1	.	-73	73*
O=C(Nc1ccc(Cl)c(S(=O)(=O)N2CCOCC2)c1)c1ccc2c(c1)OCO2	-10	24	15	1	-59	59
Cc1cc(NC(=O)c2cncc(Br)c2)ccc1NC(=O)c1cc2ccccc2o1	4	0	-3	0	-97	97*
Brc1cccc(CNn2cnnc2)c1	-3	-5	-3	0	-2	2
COC(=O)c1c(NC(C)=O)sc(C(=O)N2CCOCC2)c1C	3	0	-21	0	.	.

Screening data deposited in PubChem by several laboratories.
